Most compounds without a hit are left out; they make up all but 1.6% or so of the library.
Mac1 fbg enh: increases human CD11b/CD18 adhesion to fibrinogen. K562 CD11b/CD18 adhesion to fibrinogen, ATPlite luminescence. activation, % at 10 µM. 0.07% of 93,000 active. AID 1499;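 active = 10 µM primary screen giving 50% or more activity, confirmed by 40% or more on retest at that dose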
Rev-RRE block: disrupts HIV-1 Rev binding to RRE RNA; Rev peptide-RRE RNA binding, FRET; P05866; inhibition, % at 8 µM; 0.79% of 97,000 active;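 active = inhibition above the screen-wide mean plus 3 SD, cut at about 35% in these data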;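 note: 0% = median DMSO wells and 100% = median Neomycin B control wells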
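Test system: labelled RRE RNA duplex and labelled Rev peptide. Times: 5 min compound–RNA preincubation, then 15 min with peptide, 25 °C. Doses: single-dose 8 µM. Measured by: FRET, excitation 480 nm, emission 540 nm donor and 671 nm acceptor. Measure: % inhibition of FRET ratio versus controls.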
sEH inhibitor: soluble epoxide hydrolase (human) inhibition; P34913; recombinant human sEH enzymatic activity assay; inhibition, % at 2 µM; 0.34% of 91,000 active; in the data active = inhibition above about 80%
Smad3 inh: inhibitors of human Smad3 transcription factor binding | P84022 | TR-FRET Smad3/Dy647-FoxH1 peptide binding, europium anti-His | inhibition, % at 25 µM | 0.29% of 88,000 active;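 active = compounds that reduce the energy-transfer binding signal between the protein and its labelled peptide by more than half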;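 note: 0% = Smad3 plus labelled peptide maximal FRET and 100% = peptide-only background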
sEH act: increases human soluble epoxide hydrolase activity; P34913; purified human sEH enzymatic activity, activator screen; activation, % at 2 µM; 0.04% of 91,000 active; AID 717; in the data active = activation above about 37%
Mac1 fbg inh: CD11b/CD18-fibrinogen binding inhibition; P05107+P11215; K562 CD11b/CD18 adhesion to fibrinogen, ATPlite luminescence; Mn2+ added to activate the integrin; inhibition, % at 10 µM; 0.54% of 93,000 active;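 active = primary inhibition of 50% or more at 10 µM, then 40% or more on retest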
Starred values were filed as active, the others as inactive; · = not tested or not shown; [ ] = remark or other dose.

SMILES	Mac1 fbg enh	Rev-RRE block	sEH inhibitor	Smad3 inh	sEH act	Mac1 fbg inh
COC(=O)[C@@H](NC(=O)NCc1ccccc1Cl)C(C)C	·	-1	89*	7	-89	·
CC(C)(C)n1ncc2c(=O)n(Cc3c(F)cccc3Cl)cnc21	0	8	2	·	-3	5
Nc1cccc(OCc2nc(N)nc(N)c2-c2ccc(Cl)cc2)c1	·	·	·	12	·	·
N=c1sc2ccccc2n1CCS (tested in a mixture with another compound)	·	·	·	25	·	·
O=[n+]1c2c(n([O-])c3cc(F)ccc31)CCCC2	-4	4	-10	0	10	-4
COc1ccc(S(=O)(=O)C(C#N)c2nc3ccccc3nc2N2CCCC(C)C2)cc1 (configuration not stated)	·	38*	-4	1	5	·
CCOC(=O)c1sc2nc(CC(=O)OC)nc(NCC(=O)OC)c2c1C	1	2	-11	2	9	6
CCc1nc2c(cnn2-c2ccc(F)cc2)c(=O)n1-c1ccc(N2CCC(C)CC2)cc1	-4	-2	6	-1	-6	76*
N#Cc1sc2nc(-c3ccccc3)cc(-c3ccco3)c2c1N	98	37*	-3	20	5	-6
CC(=O)Nc1ccc(NC(=O)CSC2=NCCS2)cc1	-4	2	9	-5	-10	-17
N#Cc1c(N)nc2c3c(sc(=N)c2c1N)NC(=O)CC3c1c(F)cccc1Cl (configuration not stated)	1	24	4	·	-4	5
Cc1cccc(CN2C(=O)N/C(=C/c3ccc(C)s3)C2=O)c1	-4	58*	24	·	-23	12
CCCNC(=O)c1ccccc1NC(=O)c1ccc(CSc2ccccc2)cc1	2	14	8	·	-6	-41
CN1[C@@H]2CC(OC(=O)[C@@H](CO)c3ccccc3)C[C@H]1[C@H]1O[C@H]12 (some centres not stated)	·	·	·	-12	·	·
OCCCc1nc2n(n1)C(c1ccccc1Cl)C=C(c1cccs1)N2 (configuration not stated)	2	92*[fluorescence artefact?]	2	14	-2	-1
Cc1[nH]c(C)c(CN(C)C)c1CN(C)C	·	·	·	-5	·	·
CC(=O)Nc1cc(CN2CCCCC2)c(O)c2ncccc12	·	·	·	13	·	·
COCCN1CCn2c(nc3cc(NC(=O)NC4CCCCC4)ccc32)C1	13	14	76	-8	-76	-3
O=C1S/C(=C\c2ccc(N3CCOCC3)o2)C(=O)N1Cc1c(F)cccc1Cl	·	121*[fluorescence artefact?]	17	·	-14	·
CNc1ccc(Br)cc(C(=O)/C=C/c2ccc3c(c2)OCO3)c1=O	·	48*	-3	·	0	·
CCn1c(C)c(C(C)=O)c(N2CCN(c3ccccc3)CC2)nc1=S	-1	42*	9	-17	-10	-12
CCc1ccccc1NC(=O)N1CCC(NC(=O)C(Cc2ccc(OC)c(OC)c2)NC(C)=O)CC1 (configuration not stated)	-3	1	1	-11	-2	-15
CN(C)c1ccc(/C=C/c2cc[n+]([O-])cc2)cc1	-2	120*[fluorescence artefact?]	-1	1	2	-4
O=C1Oc2ccccc2C(=O)/C1=C/N1C(=O)N/C(=C\c2ccccc2O)C1=O	·	·	·	1	·	·
Cc1ccccc1-c1noc(-c2ccc(O)cc2)n1	0	11	-6	5	6	74*
SMILES	Mac1 fbg enh	Rev-RRE block	sEH inhibitor	Smad3 inh	sEH act	Mac1 fbg inh
COc1cc([N+](=O)[O-])ccc1N/C=C/C(=O)c1cccs1	-10	77*	-12	-7	14	6
O=C1C2C3C=CC(C4CC34)C2C(=O)N1/N=C/c1ccc(-c2ccc(F)cc2[N+](=O)[O-])o1 (configuration not stated)	1	42*	7	7	-6	-1
CC(C)(C)c1cnnn1-c1ccc(NC(=O)c2ccc(Br)o2)cc1	-2	-2	50	-17	-49	2
COc1ccc(NC(=S)NC(NC(=O)c2ccccc2Cl)C(Cl)(Cl)Cl)c([N+](=O)[O-])c1 (configuration not stated)	6	4	2	16	-3	14
Cc1c2ccccc2c(CSC(=N)N)c2ccccc12	·	·	·	39	·	·
CN(N=O)c1ccc(/C=C/c2ccnc3ccccc23)cc1	·	·	·	26	·	·
CCn1c(SCc2nc3sc(C(=O)O)c(C)c3c(=O)[nH]2)nc2ccccc21	-2	60*	-5	·	6	-3
O=S(=O)(Nc1nc2ccccc2nc1Nc1ccc2c(c1)OCCO2)c1cccs1	-3	·	·	13	·	90*

Source: PubChem BioAssay
